Data: ChEMBL document CHEMBL1130403, “Synthesis and biological activity of novel nonnucleoside inhibitors of HIV-1 reverse transcriptase. 2-Aryl-substituted benzimidazoles” (J Med Chem, 1997)

Assays:
[1] = biological target: Human immunodeficiency virus type 1 reverse transcriptase (Human immunodeficiency virus 1) (UniProt Q72547); test: Inhibition of HIV-1 (wild type) reverse transcriptase at 10 uMol.; conditions: 10 uM
Method in brief: (§1)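 Purified heterodimer RT (0.015 mg/mL) incubated with or without inhibitor (10 μM) in 25 mM Tris pH 8.0, 75 mM KCl, 8 mM MgCl₂, 2 mM DTT, 0.1 mg/mL BSA, CHAPS, 0.1 units poly(rC)-oligo(dG), 0.01 mM dGTP plus [α-³⁵S]-dGTP; 30 min, 37 °C. Nucleotide incorporation expressed relative to no-inhibitor control.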

[2] = system: CEM-SS; test: In vitro 50% cellular protection of CEM-SS cells from HIV-1 induced cytopathicity.; format: functional, cell-based; conditions: Homo sapiens
[3] = biological target: Human immunodeficiency virus type 1 reverse transcriptase (Human immunodeficiency virus 1, UniProt Q72547); test: The quantity of compound required to reduce WT Reverse transcriptase activity by 50%
Method in brief: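 RNA-dependent DNA polymerase activity of purified heterodimer RT (0.015 mg/mL) at various inhibitor concentrations; 25 mM Tris pH 8.0, 75 mM KCl, 8 mM MgCl₂, 2 mM DTT, 0.1 mg/mL BSA, CHAPS, poly(rC)-oligo(dG) template-primer, 0.01 mM dGTP with [α-³⁵S]-dGTP tracer; 30 min at 37 °C; radiolabel incorporation read.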

[4] = biological target: Human immunodeficiency virus type 1 reverse transcriptase (Human immunodeficiency virus 1) (UniProt Q72547); test: Compound is evaluated for the percent inhibition of HIV-1 WT Reverse transcriptase at 10 uM drug concentration; method in brief: as §1
[5] = biological target: Human immunodeficiency virus type 1 reverse transcriptase (Human immunodeficiency virus 1) (UniProt Q72547); test: Compound is evaluated for the percentage of inhibition of HIV-1 WT Reverse transcriptase at 10 uM drug concentration
Method in brief: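 Purified heterodimer HIV-1 WT RT (0.015 mg/mL), RNA-dependent DNA polymerase assay; poly(rC)-oligo(dG) template-primer (0.1 units), 0.01 mM dGTP plus [α-³⁵S]-dGTP, in 25 mM Tris pH 8.0, 75 mM KCl, 8 mM MgCl₂, 2 mM DTT, 0.1 mg/mL BSA, CHAPS; 30 min, 37 °C. Nucleotide incorporation relative to no-inhibitor control gives % inhibition.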

Molecule `Cc1cccc2c1nc(-c1c(F)cccc1F)n2Cc1c(Cl)cccc1Cl` has an inhibition [1] of 58% and an EC50 [2] of 3160 nM.
`Cc1cccc2c1nc(-c1ccc(C#N)cc1)n2Cc1c(F)cccc1F` was tested, and the inhibition [1] was 26%.
Work on `Cc1cccc2c1nc(-c1c(F)cccc1F)n2Cc1cccnc1` yielded an inhibition [1] of 43%.
`Cc1cccc2c1nc(C=O)n2Cc1c(F)cccc1F` was tested, and the inhibition [1] was 59%.
Molecule `Cc1cccc2c1nc(CO)n2Cc1c(F)cccc1F` has an inhibition [1] of 12%.
For `Cc1cccc2c1nc(-c1ccc3ccccc3c1)n2Cc1c(F)cccc1F`, the inhibition [1] was 8%.
With `Fc1cccc(F)c1-c1nc2ccccc2n1Cc1ccccc1` the inhibition [1] was 71%, the EC50 [2] was greater than 32000 nM and the IC50 [3] was 18600 nM.
Molecule `Cc1ccccc1-c1nc2ccccc2n1Cc1c(F)cccc1F` has an inhibition [1] of 71%.
`Cc1cccc2c1nc(-c1ccncc1)n2Cc1c(F)cccc1F` gave an inhibition [1] of 70% and an EC50 [2] of 3500 nM.
Molecule `Cc1cccc2c1nc(-c1cccc3ccccc13)n2Cc1c(F)cccc1F` has an inhibition [1] of 2%.
Work on `Cc1cccc2c1nc(-c1c(F)cccc1F)n2Cc1c(F)cccc1F` yielded an inhibition [1] of 92%, an EC50 [2] of 440 nM and an IC50 [3] of 200 nM.
With `Fc1cccc(F)c1Cn1c(-c2c(F)cccc2F)nc2ccccc21` the inhibition [1] was 93%, the EC50 [2] was 1700 nM and the IC50 [3] was 110 nM.
For `Cc1cccc2c1nc(-c1c(F)cccc1F)n2S(=O)(=O)c1ccccc1`, the inhibition [1] was 39%.
`Fc1cccc(F)c1COCc1nc2ccccc2n1Cc1c(F)cccc1F` showed an inhibition [1] of 7%.
In the case of `Cc1cccc2c1ncn2Cc1c(F)cccc1F`, the inhibition [1] is reported as 40%.
`Cc1nc2ccccc2n1Cc1c(F)cccc1F` was tested, and the inhibition [1] was 22%.
Molecule `Cc1cccc2c1nc(C(C)C)n2Cc1c(F)cccc1F` has an inhibition [1] of 53%.
`O=S(=O)(c1ccccc1)n1c(-c2c(F)cccc2F)nc2ccccc21` showed an inhibition [1] of 52%.
Molecule `Cc1cccc2c1nc(-c1cccnc1)n2Cc1c(F)cccc1F` has an inhibition [1] of 35% and an EC50 [2] of 31600 nM.
`Fc1cccc(F)c1Cn1c(-c2ccccc2)nc2ccccc21` showed an EC50 [2] of 6060 nM, an inhibition [4] of 77% and an IC50 [3] of 16000 nM.
`Fc1cccc(F)c1C1SCc2nc3ccccc3n21` (centres undefined) [THIAZOLOBENZIMIDAZOLE] showed an EC50 [2] of 520 nM, an inhibition [5] of 84% and an IC50 [3] of 500 nM.
In the case of `Cc1cccc2c1nc(-c1c(F)cccc1F)n2Cc1ccccc1`, the inhibition [1] is reported as 87%, the EC50 [2] is reported as 750 nM and the IC50 [3] is reported as 1600 nM.
For `Cc1cccc2c1nc(-c1c(F)cccc1F)n2Cc1c(F)c(F)c(F)c(F)c1F`, the inhibition [1] was 36%.
In the case of `O=C(c1c(F)cccc1F)n1c(-c2c(F)cccc2F)nc2ccccc21`, the inhibition [1] is reported as 8%.
